The record followed here is ChEMBL document CHEMBL4354843, “Structure-Based Design of a Potent and Selective Covalent Inhibitor for SRC Kinase That Targets a P-Loop Cysteine” (J Med Chem, 2020).

The structures appear in SMILES notation.

Experiment [1] concerns the target Ribosomal protein S6 kinase alpha-5 (Homo sapiens) (UniProt O75582). The experiment is described as follows: Binding affinity to wild-type human partial length N- terminal RPS6KA5 kinase domain 1 expressed in bacterial expression system assessed as residual binding level at 1 uM by Kinomescan method relative to control.
The target in experiment [2] is Dual specificity tyrosine-phosphorylation-regulated kinase 1B (Homo sapiens) (UniProt Q9Y463). The experiment is described as follows: Binding affinity to wild-type human full length DYRK1B (M1 to S629 residues) expressed in bacterial expression system assessed as residual binding level at 1 uM by Kinomescan method relative to control. The method in brief: (§1)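 Active-site-directed KinomeScan competition binding panel covering 468 kinases, compound tested at 1 μM. Each readout is the kinase signal remaining with compound, expressed as a percentage of the DMSO control. […]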

The test system of experiment [3] is Phosphatidylinositol 4,5-bisphosphate 3-kinase catalytic subunit alpha isoform (Homo sapiens), P42336 [I800L]. The experiment is described as follows: Binding affinity to human partial length PIK3CA I800L mutant (R108 to N1068 residues) expressed in mammalian expression system assessed as residual binding level at 1 uM by Kinomescan method relative to control. The method, boiled down:
(§2)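 KinomeScan active site-directed competition binding panel (468 kinases), compound tested at 1 μM. Result expressed as remaining kinase signal versus DMSO control (percent of control).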

For experiment [4], the target named is RAF proto-oncogene serine/threonine-protein kinase (Homo sapiens) (UniProt P04049). The experiment is described as follows: Binding affinity to wild-type human partial length RAF1 (I330 to T640 residues) expressed in bacterial expression system assessed as residual binding level at 1 uM by Kinomescan method relative to control.
The target of experiment [5] is Cyclin-dependent kinase 2 homolog (Plasmodium falciparum (isolate 3D7)) (UniProt P61075). The experiment in a line: Binding affinity to wild-type Plasmodium falciparum full length PK5 (M1 to N288 residues) expressed in mammalian expression system assessed as residual binding level at 1 uM by Kinomescan method relative to control. The method in brief: as §1
Experiment [6] relates to Phosphatidylinositol 4,5-bisphosphate 3-kinase catalytic subunit alpha isoform (Homo sapiens), P42336 [C420R]. The experiment in a line: Binding affinity to human partial length PIK3CA C420R mutant (R108 to N1068 residues) expressed in mammalian expression system assessed as residual binding level at 1 uM by Kinomescan method relative to control. The method in brief: as §2
Chain of Phosphatidylinositol 4,5-bisphosphate 3-kinase catalytic subunit alpha isoform (Homo sapiens), P42336 [C420R] (P42336 whole entry C420R, the tested form may be a part, canonical isoform): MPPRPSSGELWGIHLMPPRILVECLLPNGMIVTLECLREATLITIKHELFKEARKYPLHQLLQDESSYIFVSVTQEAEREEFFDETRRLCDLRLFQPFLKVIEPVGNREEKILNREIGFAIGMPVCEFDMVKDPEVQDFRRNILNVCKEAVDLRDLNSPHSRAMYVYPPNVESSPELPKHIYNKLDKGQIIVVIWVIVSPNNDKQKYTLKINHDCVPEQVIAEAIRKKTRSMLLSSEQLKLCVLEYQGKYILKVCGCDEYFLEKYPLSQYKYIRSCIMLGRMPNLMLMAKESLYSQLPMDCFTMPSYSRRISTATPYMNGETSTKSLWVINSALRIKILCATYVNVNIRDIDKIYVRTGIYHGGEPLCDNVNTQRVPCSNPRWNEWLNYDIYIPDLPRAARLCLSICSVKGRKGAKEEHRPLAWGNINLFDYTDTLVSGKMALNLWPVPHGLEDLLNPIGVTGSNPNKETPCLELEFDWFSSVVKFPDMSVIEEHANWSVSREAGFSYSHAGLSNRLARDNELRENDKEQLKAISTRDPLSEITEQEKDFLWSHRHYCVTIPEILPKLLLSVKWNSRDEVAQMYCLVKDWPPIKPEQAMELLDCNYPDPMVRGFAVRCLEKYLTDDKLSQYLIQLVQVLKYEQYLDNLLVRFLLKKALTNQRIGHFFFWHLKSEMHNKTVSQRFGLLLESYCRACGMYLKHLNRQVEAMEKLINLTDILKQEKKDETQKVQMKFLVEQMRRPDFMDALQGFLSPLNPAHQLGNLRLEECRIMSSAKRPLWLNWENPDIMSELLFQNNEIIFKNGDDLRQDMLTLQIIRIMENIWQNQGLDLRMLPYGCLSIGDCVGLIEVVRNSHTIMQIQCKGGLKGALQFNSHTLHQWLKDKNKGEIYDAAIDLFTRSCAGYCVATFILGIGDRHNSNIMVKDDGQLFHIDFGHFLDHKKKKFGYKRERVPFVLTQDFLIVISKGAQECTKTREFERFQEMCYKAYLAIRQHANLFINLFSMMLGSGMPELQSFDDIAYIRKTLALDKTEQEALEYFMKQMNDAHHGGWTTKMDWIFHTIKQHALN

Experiment [7] concerns the target Phosphatidylinositol 3-kinase C2 domain-containing subunit gamma (Homo sapiens) (UniProt O75747). The experiment is described as follows: Binding affinity to wild-type human partial length PIK3C2G (M1 to I1446 residues) expressed in mammalian expression system assessed as residual binding level at 1 uM by Kinomescan method relative to control.
For experiment [8], the target named is Dual specificity mitogen-activated protein kinase kinase 1 (Homo sapiens) (UniProt Q02750). The experiment is described as follows: Binding affinity to wild-type human full length MEK1 (M1 to V393 residues) expressed in mammalian expression system assessed as residual binding level at 1 uM by Kinomescan method relative to control. The method, boiled down:
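KinomeScan, an active site-directed competition binding panel of 468 kinases. The test compound was at 1 μM. The readout is remaining kinase binding as a percentage of the DMSO control. Scores above 35% were treated as weak binding and not listed.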

In experiment [9] the target is Tyrosine-protein kinase Fgr (Homo sapiens) (UniProt P09769). The experiment is described as follows: Binding affinity to wild-type human partial length FGR (L233 to T529 residues) expressed in bacterial expression system assessed as residual binding level at 1 uM by Kinomescan method relative to control. The method in brief: (§3)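 Active-site-directed competition binding panel of 468 kinases (KinomeScan), compound at 1 μM. The read-out is kinase remaining bound, given as a percentage of the DMSO control. […]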

In experiment [10] the target is Serine/threonine-protein kinase 38-like (Homo sapiens) (UniProt Q9Y2H1). The experiment is described as follows: Binding affinity to wild-type human partial length NDR2 (N34 to E447 residues) expressed in bacterial expression system assessed as residual binding level at 1 uM by Kinomescan method relative to control. The method, boiled down:
as §3

The target of experiment [11] is Serine/threonine-protein kinase 32A (Homo sapiens) (UniProt Q8WU08). The experiment in a line: Binding affinity to wild-type human full length YANK1 (M1 to L396 residues) expressed in mammalian expression system assessed as residual binding level at 1 uM by Kinomescan method relative to control.
Chain of Serine/threonine-protein kinase 32A (Homo sapiens) (Q8WU08 whole entry, the tested form may be a part): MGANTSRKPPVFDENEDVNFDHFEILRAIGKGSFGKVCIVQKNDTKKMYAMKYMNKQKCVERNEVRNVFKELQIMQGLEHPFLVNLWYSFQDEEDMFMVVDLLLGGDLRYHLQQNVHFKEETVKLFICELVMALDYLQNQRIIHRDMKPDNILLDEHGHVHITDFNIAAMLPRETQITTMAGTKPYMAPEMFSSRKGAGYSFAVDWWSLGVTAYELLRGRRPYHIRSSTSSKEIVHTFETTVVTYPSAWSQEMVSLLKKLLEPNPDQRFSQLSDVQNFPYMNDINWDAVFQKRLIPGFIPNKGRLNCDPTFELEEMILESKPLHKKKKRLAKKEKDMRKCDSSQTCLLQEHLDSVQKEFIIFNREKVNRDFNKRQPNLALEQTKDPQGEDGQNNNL
In experiment [12] the target is Megakaryocyte-associated tyrosine-protein kinase (Homo sapiens) (UniProt P42679). The experiment is described as follows: Binding affinity to wild-type human full length CTK (M43 to P508 residues) expressed in mammalian expression system assessed as residual binding level at 1 uM by Kinomescan method relative to control. The method, boiled down:
as §1

For experiment [13], the system named is MDA-MB-231. The experiment is described as follows: Antiproliferative activity against human MDA-MB-231 cells assessed as reduction in cell viability incubated for 72 hrs by cell-titer glo assay relative to control. In kind it is functional. The method in brief:
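Cells seeded at 2000 cells/well, dosed next day with a range of concentrations (DMSO 0.2% as control), 72 h exposure, viability read by CellTiter-Glo luminescence. Dose–response curves and GR values derived with the online GR calculator. Two independent experiments, each in technical triplicate.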

Experiment [14] addresses RAC-gamma serine/threonine-protein kinase (Homo sapiens) (UniProt Q9Y243). The experiment in a line: Binding affinity to wild-type human partial length AKT3 expressed in bacterial expression system assessed as residual binding level at 1 uM by Kinomescan method relative to control.
Experiment [15] concerns the target Muscle, skeletal receptor tyrosine-protein kinase (Homo sapiens) (UniProt O15146). The experiment in a line: Binding affinity to wild-type human partial length MUSK (M553 to V869 residues) expressed in bacterial expression system assessed as residual binding level at 1 uM by Kinomescan method relative to control.
Experiment [16] deals with Serine/threonine-protein kinase Nek10 (Homo sapiens) (UniProt Q6ZWH5). The experiment is described as follows: Binding affinity to wild-type human partial length NEK10 (L488 to R809 residues) expressed in mammalian expression system assessed as residual binding level at 1 uM by Kinomescan method relative to control.
Experiment [17] concerns the target Receptor tyrosine-protein kinase erbB-4 (Homo sapiens) (UniProt Q15303). The experiment is described as follows: Binding affinity to wild-type human partial length ERBB4 (L690 to K994 residues) expressed in bacterial expression system assessed as residual binding level at 1 uM by Kinomescan method relative to control. The method in brief: as §3
Experiment [18] concerns the target Transient receptor potential cation channel subfamily M member 6 (Homo sapiens) (UniProt Q9BX84). The experiment in a line: Binding affinity to wild-type human partial length TRPM6 (Q1723 to I1998 residues) expressed in mammalian expression system assessed as residual binding level at 1 uM by Kinomescan method relative to control. The method in brief:
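Active site-directed competition binding panel (KinomeScan, 468 kinases). Test compound at 1 μM. Read-out is kinase binding remaining versus DMSO control, expressed as percent of control. Scores above 35% are treated as weak binding.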

Experiment [19] concerns the target Serine/threonine-protein kinase SBK1 (Homo sapiens) (UniProt Q52WX2). The experiment is described as follows: Binding affinity to wild-type human partial length SBK1 (P23 to P348 residues) expressed in mammalian expression system assessed as residual binding level at 1 uM by Kinomescan method relative to control.
Experiment [20] deals with Tyrosine-protein kinase ABL1 (Homo sapiens), P00519 [F317I]. The experiment is described as follows: Binding affinity to human phosphorylated ABL1 F317I mutant (S229 to K512 residues) expressed in mammalian expression system assessed as residual binding level at 1 uM by Kinomescan method relative to control. The method in brief: as §2

Chain of Serine/threonine-protein kinase 38-like (Homo sapiens) (Q9Y2H1 2-464 limits assumed): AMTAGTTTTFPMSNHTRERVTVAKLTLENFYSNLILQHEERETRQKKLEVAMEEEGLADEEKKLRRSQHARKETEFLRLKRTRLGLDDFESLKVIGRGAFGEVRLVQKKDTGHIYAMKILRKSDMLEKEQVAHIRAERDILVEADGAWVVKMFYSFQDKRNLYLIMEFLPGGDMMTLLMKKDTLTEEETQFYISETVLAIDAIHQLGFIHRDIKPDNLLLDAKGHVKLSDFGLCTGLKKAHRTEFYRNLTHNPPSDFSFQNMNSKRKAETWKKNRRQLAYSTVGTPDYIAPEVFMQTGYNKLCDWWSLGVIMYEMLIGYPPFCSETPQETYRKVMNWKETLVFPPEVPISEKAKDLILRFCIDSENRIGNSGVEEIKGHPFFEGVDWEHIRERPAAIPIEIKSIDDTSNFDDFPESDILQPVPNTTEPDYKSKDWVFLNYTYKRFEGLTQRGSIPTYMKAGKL
Chain of Muscle, skeletal receptor tyrosine-protein kinase (Homo sapiens) (O15146 whole entry, the tested form may be a part): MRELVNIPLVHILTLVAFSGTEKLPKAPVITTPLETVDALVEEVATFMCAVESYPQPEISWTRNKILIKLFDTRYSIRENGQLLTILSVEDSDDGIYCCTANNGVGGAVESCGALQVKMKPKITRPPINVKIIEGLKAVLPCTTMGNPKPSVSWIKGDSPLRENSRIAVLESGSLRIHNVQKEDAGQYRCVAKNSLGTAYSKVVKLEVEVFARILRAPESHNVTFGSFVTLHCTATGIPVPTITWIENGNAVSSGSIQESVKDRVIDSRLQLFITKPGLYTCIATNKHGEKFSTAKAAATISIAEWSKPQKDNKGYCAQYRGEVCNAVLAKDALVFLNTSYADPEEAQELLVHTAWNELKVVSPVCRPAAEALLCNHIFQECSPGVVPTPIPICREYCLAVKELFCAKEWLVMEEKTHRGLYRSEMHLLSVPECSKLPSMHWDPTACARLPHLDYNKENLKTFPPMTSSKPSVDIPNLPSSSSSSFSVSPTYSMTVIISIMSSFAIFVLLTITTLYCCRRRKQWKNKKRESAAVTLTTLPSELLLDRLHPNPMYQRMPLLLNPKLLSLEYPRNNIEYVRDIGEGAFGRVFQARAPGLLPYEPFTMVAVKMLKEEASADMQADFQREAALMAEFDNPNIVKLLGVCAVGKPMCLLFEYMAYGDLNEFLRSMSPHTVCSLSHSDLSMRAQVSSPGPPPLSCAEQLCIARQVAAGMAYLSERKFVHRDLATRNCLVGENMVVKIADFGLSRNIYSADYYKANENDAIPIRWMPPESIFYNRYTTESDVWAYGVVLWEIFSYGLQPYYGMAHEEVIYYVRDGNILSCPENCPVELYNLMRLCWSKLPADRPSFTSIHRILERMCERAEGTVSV
Chain of Megakaryocyte-associated tyrosine-protein kinase (Homo sapiens) (P42679 whole entry, the tested form may be a part): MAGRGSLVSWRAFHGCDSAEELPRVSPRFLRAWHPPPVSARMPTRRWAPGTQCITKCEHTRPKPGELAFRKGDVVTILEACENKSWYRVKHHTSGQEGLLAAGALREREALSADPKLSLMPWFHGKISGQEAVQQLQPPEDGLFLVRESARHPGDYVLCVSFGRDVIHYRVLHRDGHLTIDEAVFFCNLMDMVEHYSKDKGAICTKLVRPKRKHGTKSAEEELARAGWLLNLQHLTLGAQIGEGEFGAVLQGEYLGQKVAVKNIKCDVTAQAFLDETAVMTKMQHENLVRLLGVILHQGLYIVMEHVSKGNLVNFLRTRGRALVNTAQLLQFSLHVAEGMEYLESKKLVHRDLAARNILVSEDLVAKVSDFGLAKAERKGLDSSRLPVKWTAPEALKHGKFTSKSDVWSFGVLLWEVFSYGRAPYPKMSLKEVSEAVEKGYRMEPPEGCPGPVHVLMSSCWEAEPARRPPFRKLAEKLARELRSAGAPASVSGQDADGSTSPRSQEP
Chain of Serine/threonine-protein kinase SBK1 (Homo sapiens) (Q52WX2 whole entry, the tested form may be a part): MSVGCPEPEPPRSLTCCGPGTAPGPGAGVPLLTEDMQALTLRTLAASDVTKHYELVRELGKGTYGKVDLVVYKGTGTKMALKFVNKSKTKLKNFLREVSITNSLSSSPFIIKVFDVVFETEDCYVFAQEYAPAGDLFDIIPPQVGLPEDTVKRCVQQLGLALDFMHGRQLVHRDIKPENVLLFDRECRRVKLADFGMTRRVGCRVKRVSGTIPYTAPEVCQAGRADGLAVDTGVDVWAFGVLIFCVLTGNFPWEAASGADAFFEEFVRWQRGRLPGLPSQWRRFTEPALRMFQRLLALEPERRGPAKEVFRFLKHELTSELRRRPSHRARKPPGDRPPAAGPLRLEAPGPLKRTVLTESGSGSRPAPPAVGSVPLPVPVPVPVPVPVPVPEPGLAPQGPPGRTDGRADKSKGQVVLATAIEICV
Chain of Phosphatidylinositol 4,5-bisphosphate 3-kinase catalytic subunit alpha isoform (Homo sapiens), P42336 [I800L] (P42336 whole entry I800L, the tested form may be a part, canonical isoform): as the sequence (P42336 whole entry C420R, the tested form may be a part, canonical isoform) above, with R420C, I800L counted along it

`C=CC(=O)Nc1ccccc1Nc1nc(Nc2ccc(N3CCN(C)CC3)cc2)ncc1C(=O)Nc1c(C)cccc1Cl`: the Activity in [1] stood at 100%; in experiment [2], 74%; in [3], 86%; in [4], 100%; in experiment [5], 100%; in [6] it was 100%. Further, the Activity turned out to be 100% in [7]; 93% in [8]; 30% in experiment [9]; 93% in experiment [10]; 100% in [11]; 100% in experiment [12]. Moreover, the Activity in experiment [14] worked out at 100%; in experiment [15], 100%; in experiment [16], 100%; in [17], 6.6%; in experiment [18], 81%; in [19] it was 100%. In addition, in [20], the Activity came out at 6.9%. Also, the Emax in experiment [13] was -0.4.
